Experimental data taken from ChEMBL document CHEMBL1153345, “Novel tricyclic inhibitors of IkappaB kinase” (J Med Chem, 2009).

Tests used:
[1] = biological target: T1, Inhibitor of nuclear factor kappa-B kinase subunit alpha (Homo sapiens, UniProt O15111); assay: Inhibition of IKK1-mediated phosphorylation of GST-IkappaBalpha fusion protein afterr 60 mins by fluorescence polarization assay
T1 sequence (O15111 whole entry): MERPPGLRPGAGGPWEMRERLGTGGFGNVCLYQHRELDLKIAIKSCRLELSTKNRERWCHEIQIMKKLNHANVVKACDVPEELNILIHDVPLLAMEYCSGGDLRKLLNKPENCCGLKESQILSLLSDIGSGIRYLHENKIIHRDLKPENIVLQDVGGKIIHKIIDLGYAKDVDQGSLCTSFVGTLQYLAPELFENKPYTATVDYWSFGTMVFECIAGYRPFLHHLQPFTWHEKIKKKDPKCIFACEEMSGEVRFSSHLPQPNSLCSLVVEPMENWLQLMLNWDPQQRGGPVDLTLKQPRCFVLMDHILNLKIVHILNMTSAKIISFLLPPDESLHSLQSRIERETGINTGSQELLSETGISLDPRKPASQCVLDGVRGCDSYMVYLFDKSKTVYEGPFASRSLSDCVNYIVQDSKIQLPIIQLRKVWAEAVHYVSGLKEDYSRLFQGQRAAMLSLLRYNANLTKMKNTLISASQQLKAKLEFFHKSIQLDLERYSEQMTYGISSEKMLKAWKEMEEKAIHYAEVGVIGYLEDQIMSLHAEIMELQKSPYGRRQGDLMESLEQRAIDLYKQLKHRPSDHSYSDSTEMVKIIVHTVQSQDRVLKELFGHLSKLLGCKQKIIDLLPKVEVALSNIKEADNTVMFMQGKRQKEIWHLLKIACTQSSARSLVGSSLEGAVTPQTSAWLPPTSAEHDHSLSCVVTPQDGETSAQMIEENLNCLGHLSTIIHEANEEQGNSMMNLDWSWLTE
Method in brief: (§1)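 GST-IκBα (50 µg/mL) with 20 µM ATP in 25 mM Tris-HCl pH 7.5, 7.5 mM MgCl2, 1 mM DTT, 5% glycerol, BSA; reaction started by adding IKK enzyme (IKK-2 typically 3 µg/mL final) at room temperature. Stopped after 60 min with 33 mM EDTA. Phospho-IκBα quantified by fluorescence polarization, competing with a fluorescein-labelled phosphopeptide for anti-phospho-IκBα antibody.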

[2] = biological target: Proto-oncogene tyrosine-protein kinase Src (Homo sapiens, UniProt P12931); assay: Inhibition of Src
Proto-oncogene tyrosine-protein kinase Src, sequence (P12931 2-536 limits assumed): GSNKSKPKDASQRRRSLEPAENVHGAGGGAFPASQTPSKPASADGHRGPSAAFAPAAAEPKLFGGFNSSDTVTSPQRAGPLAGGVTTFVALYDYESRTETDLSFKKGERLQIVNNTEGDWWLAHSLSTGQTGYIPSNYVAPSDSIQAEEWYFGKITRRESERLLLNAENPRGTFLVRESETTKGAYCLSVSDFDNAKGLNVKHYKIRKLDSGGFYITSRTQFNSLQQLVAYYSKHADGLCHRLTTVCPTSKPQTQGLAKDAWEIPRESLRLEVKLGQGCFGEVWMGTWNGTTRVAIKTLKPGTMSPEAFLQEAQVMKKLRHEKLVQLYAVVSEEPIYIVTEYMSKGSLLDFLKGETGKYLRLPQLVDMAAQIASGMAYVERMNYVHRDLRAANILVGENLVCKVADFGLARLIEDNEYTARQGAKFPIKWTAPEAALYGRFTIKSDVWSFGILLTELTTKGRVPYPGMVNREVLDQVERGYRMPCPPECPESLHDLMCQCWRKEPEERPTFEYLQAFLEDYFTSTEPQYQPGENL
Method in brief: (§2)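 In-house kinase selectivity panel of 30 kinases; enzyme inhibition values reported in µM.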

[3] = biological target: T2, Inhibitor of nuclear factor kappa-B kinase subunit beta (Homo sapiens, UniProt O14920); assay: Inhibition of IKK2-mediated phosphorylation of GST-IkappaBalpha fusion protein afterr 60 mins by fluorescence polarization assay; method in brief: as §1
T2 sequence (O14920 whole entry): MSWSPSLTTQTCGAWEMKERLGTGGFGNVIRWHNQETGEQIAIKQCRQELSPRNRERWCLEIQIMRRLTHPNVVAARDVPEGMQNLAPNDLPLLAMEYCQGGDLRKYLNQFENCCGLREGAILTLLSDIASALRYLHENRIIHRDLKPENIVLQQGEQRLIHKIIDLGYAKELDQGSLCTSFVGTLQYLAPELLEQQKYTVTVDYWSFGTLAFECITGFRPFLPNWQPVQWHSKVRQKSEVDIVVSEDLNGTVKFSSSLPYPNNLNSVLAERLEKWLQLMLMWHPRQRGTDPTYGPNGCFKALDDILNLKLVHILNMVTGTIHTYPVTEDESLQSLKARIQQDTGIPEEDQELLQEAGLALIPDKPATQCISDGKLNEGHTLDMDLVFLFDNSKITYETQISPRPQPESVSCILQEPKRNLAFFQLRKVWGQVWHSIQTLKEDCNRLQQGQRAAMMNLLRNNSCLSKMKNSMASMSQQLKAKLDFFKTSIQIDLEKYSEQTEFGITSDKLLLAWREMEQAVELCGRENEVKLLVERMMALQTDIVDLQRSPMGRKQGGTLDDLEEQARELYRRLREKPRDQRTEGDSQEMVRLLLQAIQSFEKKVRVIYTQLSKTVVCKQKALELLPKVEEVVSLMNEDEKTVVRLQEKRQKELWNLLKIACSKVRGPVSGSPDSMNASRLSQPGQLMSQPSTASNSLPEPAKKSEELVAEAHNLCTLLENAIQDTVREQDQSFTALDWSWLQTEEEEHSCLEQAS

[4] = Metabolic stability in mouse liver microsomes assessed as clearance at 3 uM after 1 hr; assay type: ADME, Microsome
Method in brief: (§3)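 Liver microsomes (mouse, human or rat) at 1 mg/mL protein with 3 µM compound in 65 mM phosphate buffer pH 7.4 and 1 mM NADPH, 37 °C, 1 h. Samples taken at 0 and 15 min and quenched with acetonitrile. Metabolic rate calculated from parent disappearance between 0 and 15 min.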

[5] = biological target: Tyrosine-protein kinase BTK (Homo sapiens, UniProt Q06187); assay: Inhibition of Btk; method in brief: as §2
Tyrosine-protein kinase BTK, sequence (Q06187 whole entry): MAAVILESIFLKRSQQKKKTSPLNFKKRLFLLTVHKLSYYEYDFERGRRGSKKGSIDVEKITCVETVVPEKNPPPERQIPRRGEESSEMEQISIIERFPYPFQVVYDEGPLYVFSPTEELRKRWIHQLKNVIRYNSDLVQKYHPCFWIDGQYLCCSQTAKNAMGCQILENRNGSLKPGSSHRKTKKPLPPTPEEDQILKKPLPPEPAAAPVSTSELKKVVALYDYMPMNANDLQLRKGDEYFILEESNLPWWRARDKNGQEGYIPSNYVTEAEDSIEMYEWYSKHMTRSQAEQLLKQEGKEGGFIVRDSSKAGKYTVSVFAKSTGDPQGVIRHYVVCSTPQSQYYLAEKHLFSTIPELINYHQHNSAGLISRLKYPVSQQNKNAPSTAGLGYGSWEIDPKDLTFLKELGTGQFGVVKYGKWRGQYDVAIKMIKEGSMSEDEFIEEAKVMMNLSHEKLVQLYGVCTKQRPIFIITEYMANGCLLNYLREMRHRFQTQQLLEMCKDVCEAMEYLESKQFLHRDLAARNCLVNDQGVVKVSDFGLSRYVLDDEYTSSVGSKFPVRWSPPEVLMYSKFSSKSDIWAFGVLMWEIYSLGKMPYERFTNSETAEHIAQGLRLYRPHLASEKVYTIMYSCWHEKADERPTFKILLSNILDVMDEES

[6] = biological target: Serine/threonine-protein kinase PLK1 (Homo sapiens, UniProt P53350); assay: Inhibition of Plk1; method in brief: as §2
Serine/threonine-protein kinase PLK1, sequence (P53350 whole entry): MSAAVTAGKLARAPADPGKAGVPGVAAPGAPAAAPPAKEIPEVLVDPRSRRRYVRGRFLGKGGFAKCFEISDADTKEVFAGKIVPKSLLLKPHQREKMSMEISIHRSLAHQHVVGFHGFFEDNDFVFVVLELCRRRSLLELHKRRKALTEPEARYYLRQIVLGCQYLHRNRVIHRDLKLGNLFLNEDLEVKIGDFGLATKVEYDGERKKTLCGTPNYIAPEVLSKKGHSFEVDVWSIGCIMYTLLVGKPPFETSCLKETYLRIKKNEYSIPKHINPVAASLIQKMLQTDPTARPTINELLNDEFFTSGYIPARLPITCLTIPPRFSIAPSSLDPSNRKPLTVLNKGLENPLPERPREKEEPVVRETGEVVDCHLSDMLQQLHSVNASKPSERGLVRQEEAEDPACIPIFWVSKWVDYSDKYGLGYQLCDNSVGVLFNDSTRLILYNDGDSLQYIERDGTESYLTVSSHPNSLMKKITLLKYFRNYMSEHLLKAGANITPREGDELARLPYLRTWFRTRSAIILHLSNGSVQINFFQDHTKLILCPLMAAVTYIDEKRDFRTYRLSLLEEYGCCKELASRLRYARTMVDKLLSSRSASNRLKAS

[7] = biological target: T3, Inhibitor of nuclear factor kappa-B kinase subunit epsilon (Homo sapiens, UniProt Q14164); assay: Inhibition of IKKepsilon; method in brief: as §2
T3 sequence (Q14164 whole entry): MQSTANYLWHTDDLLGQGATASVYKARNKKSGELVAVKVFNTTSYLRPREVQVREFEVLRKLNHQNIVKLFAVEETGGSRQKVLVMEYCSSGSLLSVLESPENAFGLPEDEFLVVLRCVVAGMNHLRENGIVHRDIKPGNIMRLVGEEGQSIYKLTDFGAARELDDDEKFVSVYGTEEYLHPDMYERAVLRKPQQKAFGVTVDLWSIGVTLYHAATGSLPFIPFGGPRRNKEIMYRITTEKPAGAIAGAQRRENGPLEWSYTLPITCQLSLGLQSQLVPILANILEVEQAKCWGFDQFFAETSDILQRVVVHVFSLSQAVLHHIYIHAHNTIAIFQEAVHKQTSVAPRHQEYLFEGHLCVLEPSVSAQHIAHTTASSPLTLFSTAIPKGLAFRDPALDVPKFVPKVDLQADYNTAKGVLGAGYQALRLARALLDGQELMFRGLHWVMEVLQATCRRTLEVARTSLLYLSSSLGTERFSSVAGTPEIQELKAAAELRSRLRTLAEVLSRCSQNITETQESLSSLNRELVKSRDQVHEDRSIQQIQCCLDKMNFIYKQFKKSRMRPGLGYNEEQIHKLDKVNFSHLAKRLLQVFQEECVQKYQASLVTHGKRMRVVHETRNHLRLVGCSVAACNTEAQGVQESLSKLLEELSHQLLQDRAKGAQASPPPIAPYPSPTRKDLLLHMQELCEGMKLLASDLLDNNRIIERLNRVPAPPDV

[8] = Inhibition of IGFR; method in brief: as §2
[9] = test system: Liver microsomes; assay: Metabolic stability in human liver microsomes assessed as clearance at 3 uM after 1 hr; assay type: ADME, Microsome; method in brief: as §3
[10] = biological target: Cyclin-dependent kinase 2 (Homo sapiens, UniProt P24941); assay: Inhibition of Cdk2; method in brief: as §2
[11] = test system: Liver microsomes; assay: Metabolic stability in rat liver microsomes assessed as clearance at 3 uM after 1 hr; assay type: ADME, Microsome; method in brief: as §3
[12] = biological target: T4, Tyrosine-protein kinase ITK/TSK (Homo sapiens, UniProt Q08881); assay: Inhibition of Itk; method in brief: as §2
T4 sequence (Q08881 whole entry): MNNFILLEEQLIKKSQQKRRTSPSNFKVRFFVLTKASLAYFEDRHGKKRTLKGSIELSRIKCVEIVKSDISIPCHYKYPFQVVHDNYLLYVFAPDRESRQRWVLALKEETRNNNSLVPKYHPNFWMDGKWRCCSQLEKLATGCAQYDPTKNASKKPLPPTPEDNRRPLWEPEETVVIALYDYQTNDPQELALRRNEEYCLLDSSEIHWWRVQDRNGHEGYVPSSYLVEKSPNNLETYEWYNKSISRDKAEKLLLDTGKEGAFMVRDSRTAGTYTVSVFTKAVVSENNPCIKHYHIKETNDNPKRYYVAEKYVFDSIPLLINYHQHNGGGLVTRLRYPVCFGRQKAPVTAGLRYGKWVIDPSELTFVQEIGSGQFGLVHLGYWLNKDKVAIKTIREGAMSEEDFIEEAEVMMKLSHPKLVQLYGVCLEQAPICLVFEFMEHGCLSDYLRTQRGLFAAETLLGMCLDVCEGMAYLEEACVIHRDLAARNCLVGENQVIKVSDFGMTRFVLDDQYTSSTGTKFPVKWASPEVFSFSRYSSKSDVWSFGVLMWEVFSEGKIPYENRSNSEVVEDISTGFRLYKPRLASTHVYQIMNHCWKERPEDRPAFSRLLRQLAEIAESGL

[13] = Volume of distribution at steady state in rat at 2 mg/kg, iv; assay type: ADME, organism-based; set-up: dose 2 mg/kg, route intravenous; settings: in vivo, read-out: Vdss
Method in brief: (§4)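 Some compounds were dosed as a cassette of five compounds at 2 mg/kg each, after prescreening to exclude potent CYP inhibitors (IC50 < 10 µM).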

[14] = Half life in rat at 2 mg/kg, iv; assay type: ADME, organism-based; set-up: dose 2 mg/kg, route intravenous; settings: in vivo; method in brief: as §4
[15] = Clearance in rat at 2 mg/kg, iv; assay type: ADME, organism-based; set-up: dose 2 mg/kg, route intravenous; settings: in vivo; method in brief: as §4
[16] = Selectivity ratio of IC50 for IKK1 to IC50 for IKK2
Method in brief: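 Buffer was 25 mM Tris-HCl pH 7.5 with 7.5 mM MgCl2, 1 mM DTT, 5% glycerol and 470 µg/mL BSA. IKK-2 was typically 3 µg/mL final. Reactions ran 60 min at room temperature, stopped with 33 mM EDTA. Phospho-IκBα was read by fluorescence-polarization competition of a fluorescein phosphopeptide for an anti-phospho antibody. Ratio = IKK1 IC50/IKK2 IC50.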

[17] = Cmax in rat at 2 mg/kg, iv; assay type: ADME, organism-based; set-up: dose 2 mg/kg, route intravenous; settings: in vivo; method in brief: as §4
[18] = AUC in rat at 2 mg/kg, iv; assay type: ADME, organism-based; set-up: dose 2 mg/kg, route intravenous; settings: plasma; method in brief: as §4
[19] = test system: Mus musculus; assay: Inhibition of LPS-induced TNFalpha release in serum of BALB/c mouse at 10 mg/kg, po administered 4 hrs before LPS challenge measured afterr 90 mins by ELISA relative to control; assay type: functional
Method in brief: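 Female BALB/c mice, 6-8 weeks old, acclimated at least 1 week. Compound given orally in 100% PEG300 (0.1 mL) about 4 h before ip LPS (E. coli O111:B4, 0.1 mL of 10 µg/mL in PBS; 50 µg/kg). Vehicle-only controls. Blood taken 90 min after LPS; serum TNF-α by ELISA; mean ± SEM, n = 8 per group.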

[20] = test system: PBMC; assay: Inhibition of LPS-induced TNFalpha production in human PBMC preincubated for 30 mins before LPS challenge measured afterr 6 hrs by ELISA; assay type: functional, cell-based
Method in brief: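 PBMCs from healthy donor blood, isolated over ficoll in RPMI containing EDTA and polymyxin, then resuspended in RPMI/10% FBS at 1 × 10^6 cells/mL. Compound preincubated 30 min, then LPS added (25 ng/mL final). Incubated 6 h at 37 °C, 5% CO2; supernatant TNF-α measured by ELISA.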

Compound: CNc1nc2oc(-c3ccccc3)nc2c2c1ncn2C
- IC50 [1]: 0.27 µM
- IC50 [2]: < 50 µM
- IC50 [3]: 0.011 µM
- CL [4]: 0.23 nmol/mg/min
- IC50 [5]: 23 µM
- IC50 [6]: < 50 µM
- IC50 [7]: 17 µM
- IC50 [8]: < 50 µM
- CL [9]: 0.09 nmol/mg/min
- IC50 [10]: 16 µM
- CL [11]: 0.14 nmol/mg/min
- IC50 [12]: 17 µM

Compound: CNc1nc2sc(-c3ccccc3)nc2c2c1ncn2C
- Vd [13]: 2.8 L/kg
- IC50 [1]: 3.5 µM
- IC50 [3]: 0.006 µM
- half-life [14]: 72 min
- CL [4]: 0.25 nmol/mg/min
- clearance [15]: 42 mL/min/kg
- CL [9]: 0.09 nmol/mg/min
- Ratio IC50 [16]: 580
- Cmax [17]: 3 µM
- CL [11]: 0.12 nmol/mg/min
- AUC [18]: 2.8 µM·h

Compound: CNc1nc2sc(-c3cccc(CNC(=O)c4csnn4)c3)nc2c2c1ncn2C
- Vd [13]: 0.2 L/kg
- IC50 [1]: 10 µM
- IC50 [3]: 0.016 µM
- half-life [14]: 36 min
- CL [4]: 0.23 nmol/mg/min
- clearance [15]: 3 mL/min/kg
- inhibition in vivo at 10 mg/kg [19]: 50%
- CL [9]: 0.16 nmol/mg/min
- Cmax [17]: 3.9 µM
- CL [11]: 0.14 nmol/mg/min
- IC50 [20]: 0.082 µM
- AUC [18]: 5 µM·h

Compound: CNc1nc2c(nc(-c3ccccc3)n2C)c2c1ncn2C
- IC50 [1]: 4.3 µM
- IC50 [2]: < 50 µM
- IC50 [3]: 0.52 µM
- CL [4]: 0.12 nmol/mg/min
- IC50 [5]: 14 µM
- IC50 [6]: 12 µM
- IC50 [7]: 14 µM
- IC50 [8]: < 50 µM
- CL [9]: 0.13 nmol/mg/min
- IC50 [10]: 23 µM
- CL [11]: 0.08 nmol/mg/min
- IC50 [20]: 0.44 µM
- IC50 [12]: 19 µM

Compound: CNc1nc2sc(-c3cccc(CNC(C)=O)c3)nc2c2c1ncn2C
- IC50 [1]: 1.9 µM
- IC50 [2]: < 50 µM
- IC50 [3]: 0.022 µM
- IC50 [5]: 17 µM
- IC50 [6]: < 50 µM
- IC50 [7]: 12 µM
- IC50 [8]: < 50 µM
- IC50 [10]: 31 µM
- IC50 [20]: 0.35 µM
- IC50 [12]: 9.1 µM
